Measurements: ChEMBL document CHEMBL1148910, “A coumarin from Mallotus resinosus that mediates DNA cleavage” (J Nat Prod, 2004)
The source made the active and inactive calls. The calls are words filed in the database; no cut-off is given here.

Tests used:
Escherichia coli [1] = assay: Induction of strand scission in pBR322 DNA assessed as conversion from supercoiled form to nicked form at 1000 uM after 60 mins by agarose gel electrophoresis in absence of Cu2+
Method in brief: (§1)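 No Cu2+ was added. Supercoiled pBR322 DNA (500 ng) was incubated with test compound (in DMSO, final ≤5%) in 25 µL of 10 mM Tris-HCl, pH 8.0, at 37 °C for 60 min, with DNA alone as the blank. Products were separated on a 1.0% agarose gel with ethidium bromide in TBE at 110-120 V for 2-3 h and photographed under UV. Read-out was % nicked (form II) DNA.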

Escherichia coli [2] = assay: Induction of strand scission in supercoiled pBR322 DNA by agarose gel electrophoresis in presence of Fe2+
Escherichia coli [3] = assay: Induction of strand scission in pBR322 DNA assessed as conversion from supercoiled form to nicked form at 1000 uM after 60 mins by agarose gel electrophoresis in presence of Cu2+
Method in brief: (§2)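 Supercoiled pBR322 plasmid DNA (500 ng) was incubated with 20 µM Cu2+ and test compound (in DMSO, final ≤5%) in 25 µL of 10 mM Tris-HCl, pH 8.0, at 37 °C for 60 min. Controls were DNA alone and DNA + Cu2+. Products were run on a 1.0% agarose gel with 0.7 µg/mL ethidium bromide in TBE, pH 8.3, at 110-120 V for 2-3 h, then imaged under UV. Read-out was % form II (nicked) DNA.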

Escherichia coli [4] = assay: Induction of strand scission in pBR322 DNA assessed as conversion from supercoiled form to nicked form at 250 uM after 60 mins by agarose gel electrophoresis in presence of Cu2+; method in brief: as §2
Escherichia coli [5] = assay: Induction of strand scission in supercoiled pBR322 DNA by agarose gel electrophoresis in presence of Cu2+; method in brief: as §2
Escherichia coli [6] = assay: Induction of strand scission in pBR322 DNA assessed as conversion from supercoiled form to nicked form at 500 uM after 60 mins by agarose gel electrophoresis in presence of Cu2+; method in brief: as §2
Escherichia coli [7] = assay: Induction of strand scission in supercoiled pBR322 DNA by agarose gel electrophoresis in absence of added metal ion
Escherichia coli [8] = assay: Induction of strand scission in supercoiled pBR322 DNA by agarose gel electrophoresis in presence of Cu2+ and alkali
Escherichia coli [9] = assay: Induction of strand scission in pBR322 DNA assessed as conversion from supercoiled form to nicked form at 100 uM after 60 mins by agarose gel electrophoresis in presence of Cu2+; method in brief: as §2
Escherichia coli [10] = assay: Induction of strand scission in pBR322 DNA assessed as conversion from supercoiled form to nicked form at 250 uM after 60 mins by agarose gel electrophoresis in absence of Cu2+; method in brief: as §1
Escherichia coli [11] = assay: Induction of strand scission in pBR322 DNA assessed as conversion from supercoiled form to nicked form at 50 uM after 60 mins by agarose gel electrophoresis in presence of Cu2+; method in brief: as §2

Activity (Escherichia coli [1])	Activity (Escherichia coli [2])	Activity (Escherichia coli [3])	Activity (Escherichia coli [4])	Activity (Escherichia coli [5])	Activity (Escherichia coli [6])	Activity (Escherichia coli [7])	Activity (Escherichia coli [8])	Activity (Escherichia coli [9])	Activity (Escherichia coli [10])	Activity (Escherichia coli [11])	SMILES
2%	inactive	42%	14%	Dose-dependent effect	26%	inactive	–	–	–	–	COc1cc2oc(=O)ccc2cc1O
3%	inactive	36%	15%	Dose-dependent effect	22%	inactive	inactive	–	–	–	COc1cc2ccc(=O)oc2cc1O
–	inactive	–	76%	Dose-dependent effect	–	inactive	–	64%	2%	55%	O=c1ccc2cc(O)c(O)cc2o1
